The record followed here is ChEMBL document CHEMBL4229344 (Eur J Med Chem, 2018).

The term Cmax denotes the peak of the concentration-time curve.

Data set [1] can be described thus: Apparent clearance in Sprague-Dawley rat at 10 mg/kg, po. Particulars: in vivo, read-out: CL(app) (converted). The format is ADME, organism-based.
Data set [2] concerns ALK tyrosine kinase receptor (Homo sapiens), Q9UM73 [C1156Y]. Description: Binding affinity to wild-type human partial length ALK C1156Y mutant (I1088 to E1409 residues) expressed in mammalian expression system assessed as residual binding level at 1 uM by Kinomescan method relative to control. In outline:
(§1)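 Single-concentration KINOMEscan (DiscoverX) binding screen at 1 μM against a panel of 468 purified kinases and mutants. The read-out is binding relative to control.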

Data set [3] concerns Epidermal growth factor receptor (Homo sapiens), P00533 [UNDEFINED MUTATION]. Description: Binding affinity to human partial length EGFR L747-S752del/P753S mutant expressed in bacterial expression system assessed as residual binding level at 1 uM by Kinomescan method relative to control. In outline: (§2)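 Kinome-wide single-concentration binding screen (KINOMEscan) at 1 μM against a panel of 468 purified kinases and mutants. Read-out is relative binding of each kinase compared with control. Selectivity across the panel was summarised as an S(10) score.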

The test system of data set [4] is EOL1. Nature of the data set: Antitumor activity against human EOL-1 cells xenografted in nu/nu mouse assessed as induction of apoptosis at 25 to 100 mg/kg/day, ip by DAB staining-based TUNEL assay. It is filed as functional, organism-based. A digest of the protocol: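 Female nu/nu mice (6 weeks) given subcutaneous right-flank injection of 5 million EOL-1 cells in PBS/Matrigel 1:1. At 200–400 mm3 tumors, randomized to groups of 6 and dosed daily i.p. for 14 days at 25, 50 or 100 mg/kg/d in 0.5% methylcellulose/0.4% Tween80. Tumor volume = W²×L/2, measured daily.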

The test system of data set [5] is Epidermal growth factor receptor (Homo sapiens), P00533 [G719S]. Description: Binding affinity to human partial length EGFR G719S mutant (R669 to V1011 residues) expressed in bacterial expression system assessed as residual binding level at 1 uM by Kinomescan method relative to control. In outline: as §2
The target in data set [6] is Mitogen-activated protein kinase kinase kinase kinase 4 (Homo sapiens) (UniProt O95819). Description: Binding affinity to wild-type human partial length MAP4K4 (M1 to R310 residues) expressed in bacterial expression system assessed as residual binding level at 1 uM by Kinomescan method relative to control. A digest of the protocol:
(§3)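 Kinome-wide competition binding screen against a panel of 468 purified kinases/mutants, with the test compound at a single concentration of 1 μM. Read-out is the relative binding activity of each kinase in the presence of compound.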

Data set [7] addresses Tyrosine-protein kinase ABL1 (Homo sapiens, UniProt P00519). Nature of the data set: Binding affinity to wild-type human non-phosphorylated ABL1 (S229 to K512 residues) expressed in mammalian expression system assessed as residual binding level at 1 uM by Kinomescan method relative to control. In outline:
as §1

The nature of data set [8]: Cmax in Sprague-Dawley rat at 10 mg/kg, po. It is filed as ADME, organism-based. Also on record: dose 10 mg/kg, route oral. As to conditions: in vivo. In outline:
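Male Sprague-Dawley rats, 6–8 weeks old and fasted overnight, dosed IV at 1 mg/kg or PO at 10 mg/kg. Formulation was 5% DMSO/40% PEG400/55% saline (1 mg/mL). Jugular blood collected on heparin from 1 min to 8 h (IV) or 5 min to 24 h (PO). Plasma separated by centrifugation at 2–8 °C and stored at −80 °C.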

Data set [9] relates to Epidermal growth factor receptor (Homo sapiens), P00533 [L858R,T790M]. Description: Binding affinity to human partial length EGFR L858R/T790M double mutant (R669 to V1011 residues) expressed in mammalian expression system assessed as residual binding level at 1 uM by Kinomescan method relative to control. A digest of the protocol: as §2
Data set [10] is described as follows: Apparent volume of distribution in Sprague-Dawley rat at 1 mg/kg, iv. It is filed as ADME, organism-based. Particulars: in vivo, read-out: Vz.
The target of data set [11] is Activin receptor type-2B (Homo sapiens) (UniProt Q13705). Nature of the data set: Binding affinity to wild-type human ACVR2B (H169 to D504 residues) expressed in bacterial expression system assessed as residual binding level at 1 uM by Kinomescan method relative to control. In outline:
(§4)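 KINOMEscan competition binding against 468 purified kinases/mutants, test compound at 1 µM; residual binding relative to control.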

In data set [12] the target is Mitogen-activated protein kinase 8 (Homo sapiens) (UniProt P45983). Nature of the data set: Binding affinity to wild-type human full length JNK1 (M1 to Q384 residues) expressed in mammalian expression system assessed as residual binding level at 1 uM by Kinomescan method relative to control. A digest of the protocol: as §4
The target of data set [13] is Activin receptor type-1B (Homo sapiens) (UniProt P36896). Nature of the data set: Binding affinity to wild-type human ACVR1B (S187 to I505 residues) expressed in bacterial expression system assessed as residual binding level at 1 uM by Kinomescan method relative to control. In outline:
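Single-concentration (1 μM) competition-binding screen run by KINOMEscan against a panel of 468 purified kinases and mutants. The read-out is the relative binding activity of the test compound to each kinase.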

Data set [14] has as its target Serine/threonine-protein kinase PAK 1 (Homo sapiens) (UniProt Q13153). Description: Binding affinity to wild-type human partial length PAK1 (S149 to H545 residues) expressed in bacterial expression system assessed as residual binding level at 1 uM by Kinomescan method relative to control.
Data set [15] addresses Serine/threonine-protein kinase RIO2 (Homo sapiens) (UniProt Q9BVS4). Nature of the data set: Binding affinity to wild-type human partial length RIOK2 (M1 to D313 residues) expressed in mammalian expression system assessed as residual binding level at 1 uM by Kinomescan method relative to control. A digest of the protocol:
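KINOMEscan competition binding against a panel of 468 purified kinases/mutants, compound tested at 1 μM; readout is relative binding activity versus control.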

Data set [16] deals with Serine/threonine-protein kinase mTOR (Homo sapiens) (UniProt P42345). Nature of the data set: Binding affinity to wild-type human partial length MTOR (L1382 to W2549 residues) expressed in mammalian expression system assessed as residual binding level at 1 uM by Kinomescan method relative to control.
For data set [17], the target named is Calcium/calmodulin-dependent protein kinase type 1D (Homo sapiens) (UniProt Q8IU85). Description: Binding affinity to wild-type human partial length CAMK1D (M1 to K299 residues) expressed in bacterial expression system assessed as residual binding level at 1 uM by Kinomescan method relative to control. In outline: as §3
Data set [18] deals with Tyrosine-protein kinase SYK (Homo sapiens) (UniProt P43405). Nature of the data set: Binding affinity to wild-type human partial length SYK (D354 to N635 residues) expressed in bacterial expression system assessed as residual binding level at 1 uM by Kinomescan method relative to control.
Data set [19] deals with Cyclin-dependent kinase-like 5 (Homo sapiens) (UniProt O76039). Description: Binding affinity to wild-type human partial length CDKL5 (M1 to S337 residues) expressed in mammalian expression system assessed as residual binding level at 1 uM by Kinomescan method relative to control.
Data set [20] concerns the target Serine/threonine-protein kinase ULK1 (Homo sapiens) (UniProt O75385). Nature of the data set: Binding affinity to wild-type human partial length ULK1 (M1 to T309 residues) expressed in mammalian expression system assessed as residual binding level at 1 uM by Kinomescan method relative to control.

Activity calls are given as the source filed them. The calls are words filed in the database; no cut-off is given here.

Chain of Activin receptor type-1B (Homo sapiens) (P36896 whole entry, the tested form may be a part): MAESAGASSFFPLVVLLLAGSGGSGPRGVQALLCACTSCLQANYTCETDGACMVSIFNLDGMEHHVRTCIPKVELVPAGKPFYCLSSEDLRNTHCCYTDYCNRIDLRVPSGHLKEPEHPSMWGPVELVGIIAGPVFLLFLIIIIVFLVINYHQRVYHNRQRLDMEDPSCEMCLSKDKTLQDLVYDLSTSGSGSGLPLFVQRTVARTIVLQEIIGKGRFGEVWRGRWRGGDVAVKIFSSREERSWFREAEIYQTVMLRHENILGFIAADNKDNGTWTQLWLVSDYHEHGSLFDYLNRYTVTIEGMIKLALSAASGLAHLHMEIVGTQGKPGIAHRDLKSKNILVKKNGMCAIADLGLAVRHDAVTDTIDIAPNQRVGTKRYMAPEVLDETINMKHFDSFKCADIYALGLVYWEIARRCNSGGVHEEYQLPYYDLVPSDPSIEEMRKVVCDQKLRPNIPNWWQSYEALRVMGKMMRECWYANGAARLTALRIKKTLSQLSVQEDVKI
Chain of Serine/threonine-protein kinase ULK1 (Homo sapiens) (O75385 whole entry, the tested form may be a part): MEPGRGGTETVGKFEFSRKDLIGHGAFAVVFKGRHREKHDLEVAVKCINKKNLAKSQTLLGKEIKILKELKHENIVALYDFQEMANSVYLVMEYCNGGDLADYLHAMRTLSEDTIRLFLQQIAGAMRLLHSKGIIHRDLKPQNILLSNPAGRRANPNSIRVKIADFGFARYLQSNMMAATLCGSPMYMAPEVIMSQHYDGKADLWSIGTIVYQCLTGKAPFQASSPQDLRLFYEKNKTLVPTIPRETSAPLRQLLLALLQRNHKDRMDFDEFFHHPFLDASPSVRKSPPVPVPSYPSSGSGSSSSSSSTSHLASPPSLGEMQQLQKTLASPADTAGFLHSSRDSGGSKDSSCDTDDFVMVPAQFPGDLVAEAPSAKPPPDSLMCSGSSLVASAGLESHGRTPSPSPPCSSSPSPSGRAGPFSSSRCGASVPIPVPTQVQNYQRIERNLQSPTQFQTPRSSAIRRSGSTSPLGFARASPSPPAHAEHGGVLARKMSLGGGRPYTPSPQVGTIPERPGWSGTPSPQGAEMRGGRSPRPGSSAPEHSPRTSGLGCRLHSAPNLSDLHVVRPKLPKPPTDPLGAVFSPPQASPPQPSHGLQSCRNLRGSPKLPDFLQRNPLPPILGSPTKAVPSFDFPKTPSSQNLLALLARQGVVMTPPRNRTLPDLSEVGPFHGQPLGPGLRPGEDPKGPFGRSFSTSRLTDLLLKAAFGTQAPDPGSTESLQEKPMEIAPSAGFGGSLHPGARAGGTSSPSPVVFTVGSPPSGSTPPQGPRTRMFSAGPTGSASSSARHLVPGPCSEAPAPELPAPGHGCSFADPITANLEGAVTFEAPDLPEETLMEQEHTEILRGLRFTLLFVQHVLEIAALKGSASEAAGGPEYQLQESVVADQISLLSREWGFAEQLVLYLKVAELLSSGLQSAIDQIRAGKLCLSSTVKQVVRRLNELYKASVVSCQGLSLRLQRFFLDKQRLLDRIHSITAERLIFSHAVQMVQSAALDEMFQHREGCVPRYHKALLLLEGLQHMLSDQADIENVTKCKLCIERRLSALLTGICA
Chain of Serine/threonine-protein kinase PAK 1 (Homo sapiens) (Q13153 whole entry, the tested form may be a part): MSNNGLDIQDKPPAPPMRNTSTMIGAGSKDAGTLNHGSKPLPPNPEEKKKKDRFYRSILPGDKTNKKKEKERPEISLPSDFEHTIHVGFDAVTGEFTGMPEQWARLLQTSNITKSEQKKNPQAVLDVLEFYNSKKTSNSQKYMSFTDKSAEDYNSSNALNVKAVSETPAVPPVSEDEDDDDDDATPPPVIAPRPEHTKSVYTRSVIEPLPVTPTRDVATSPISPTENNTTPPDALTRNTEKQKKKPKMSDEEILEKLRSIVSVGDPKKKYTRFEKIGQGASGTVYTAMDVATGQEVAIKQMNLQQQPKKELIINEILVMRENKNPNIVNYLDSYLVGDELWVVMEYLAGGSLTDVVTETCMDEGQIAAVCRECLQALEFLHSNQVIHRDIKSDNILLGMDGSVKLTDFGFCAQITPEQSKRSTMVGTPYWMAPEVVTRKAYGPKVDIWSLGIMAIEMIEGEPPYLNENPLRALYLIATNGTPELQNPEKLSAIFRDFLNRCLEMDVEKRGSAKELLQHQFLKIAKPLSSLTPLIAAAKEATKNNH
Chain of Serine/threonine-protein kinase RIO2 (Homo sapiens) (Q9BVS4 whole entry, looked up, the tested form may be a part): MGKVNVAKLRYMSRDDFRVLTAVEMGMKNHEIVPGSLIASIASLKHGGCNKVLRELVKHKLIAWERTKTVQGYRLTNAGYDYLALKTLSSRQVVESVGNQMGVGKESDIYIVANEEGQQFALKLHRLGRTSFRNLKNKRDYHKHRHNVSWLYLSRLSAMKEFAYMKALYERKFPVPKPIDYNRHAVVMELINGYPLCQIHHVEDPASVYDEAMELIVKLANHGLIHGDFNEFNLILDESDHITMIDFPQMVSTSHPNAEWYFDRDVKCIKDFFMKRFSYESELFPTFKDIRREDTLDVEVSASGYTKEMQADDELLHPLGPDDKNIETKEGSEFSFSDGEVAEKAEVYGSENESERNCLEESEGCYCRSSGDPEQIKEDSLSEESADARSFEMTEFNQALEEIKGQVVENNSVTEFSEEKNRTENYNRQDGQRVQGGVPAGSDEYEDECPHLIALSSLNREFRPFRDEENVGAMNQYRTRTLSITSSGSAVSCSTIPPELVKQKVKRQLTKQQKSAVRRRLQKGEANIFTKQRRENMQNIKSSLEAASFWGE
Chain of ALK tyrosine kinase receptor (Homo sapiens), Q9UM73 [C1156Y] (Q9UM73 whole entry C1156Y, looked up, the tested form may be a part): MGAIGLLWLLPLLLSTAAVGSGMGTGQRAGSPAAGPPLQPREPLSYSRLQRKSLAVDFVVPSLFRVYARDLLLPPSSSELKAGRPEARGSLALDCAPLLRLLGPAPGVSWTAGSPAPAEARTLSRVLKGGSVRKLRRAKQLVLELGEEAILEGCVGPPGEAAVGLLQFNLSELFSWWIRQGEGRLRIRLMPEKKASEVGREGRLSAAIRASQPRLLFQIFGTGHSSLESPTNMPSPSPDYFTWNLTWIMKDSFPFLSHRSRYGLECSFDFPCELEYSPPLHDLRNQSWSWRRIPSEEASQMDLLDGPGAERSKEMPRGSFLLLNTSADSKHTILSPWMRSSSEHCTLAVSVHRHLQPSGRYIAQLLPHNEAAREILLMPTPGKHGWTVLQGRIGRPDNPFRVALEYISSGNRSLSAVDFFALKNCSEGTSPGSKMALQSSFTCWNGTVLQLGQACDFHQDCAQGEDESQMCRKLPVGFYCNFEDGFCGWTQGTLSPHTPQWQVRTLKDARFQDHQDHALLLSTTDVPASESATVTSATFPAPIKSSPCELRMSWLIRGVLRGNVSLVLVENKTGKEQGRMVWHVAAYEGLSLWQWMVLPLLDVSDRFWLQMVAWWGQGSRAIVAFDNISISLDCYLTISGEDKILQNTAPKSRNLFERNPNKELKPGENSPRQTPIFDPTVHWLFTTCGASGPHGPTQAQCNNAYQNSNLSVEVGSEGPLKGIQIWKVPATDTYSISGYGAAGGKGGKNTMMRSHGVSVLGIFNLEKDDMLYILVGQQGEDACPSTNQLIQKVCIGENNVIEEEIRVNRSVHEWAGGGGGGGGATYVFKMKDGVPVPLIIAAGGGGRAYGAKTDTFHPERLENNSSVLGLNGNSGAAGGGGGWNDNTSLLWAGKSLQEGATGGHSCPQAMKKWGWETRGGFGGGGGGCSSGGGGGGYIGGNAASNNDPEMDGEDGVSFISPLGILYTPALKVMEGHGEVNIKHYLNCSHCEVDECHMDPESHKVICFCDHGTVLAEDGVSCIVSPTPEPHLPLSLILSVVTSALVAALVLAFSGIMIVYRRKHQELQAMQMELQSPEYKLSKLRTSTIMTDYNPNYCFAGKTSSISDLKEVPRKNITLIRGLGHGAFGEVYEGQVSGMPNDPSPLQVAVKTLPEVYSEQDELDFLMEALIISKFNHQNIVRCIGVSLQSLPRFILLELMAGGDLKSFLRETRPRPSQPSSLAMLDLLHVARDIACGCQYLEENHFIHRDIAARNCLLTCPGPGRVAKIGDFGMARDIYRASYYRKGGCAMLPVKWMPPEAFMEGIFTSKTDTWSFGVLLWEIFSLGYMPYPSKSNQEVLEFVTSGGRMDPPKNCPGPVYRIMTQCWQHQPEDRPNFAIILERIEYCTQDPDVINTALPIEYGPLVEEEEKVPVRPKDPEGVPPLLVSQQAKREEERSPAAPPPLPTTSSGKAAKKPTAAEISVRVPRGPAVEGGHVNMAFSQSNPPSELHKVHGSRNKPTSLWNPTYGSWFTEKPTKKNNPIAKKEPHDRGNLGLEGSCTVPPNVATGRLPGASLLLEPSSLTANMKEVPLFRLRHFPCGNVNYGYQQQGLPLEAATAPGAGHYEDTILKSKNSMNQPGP
Chain of Activin receptor type-2B (Homo sapiens) (Q13705 whole entry, the tested form may be a part): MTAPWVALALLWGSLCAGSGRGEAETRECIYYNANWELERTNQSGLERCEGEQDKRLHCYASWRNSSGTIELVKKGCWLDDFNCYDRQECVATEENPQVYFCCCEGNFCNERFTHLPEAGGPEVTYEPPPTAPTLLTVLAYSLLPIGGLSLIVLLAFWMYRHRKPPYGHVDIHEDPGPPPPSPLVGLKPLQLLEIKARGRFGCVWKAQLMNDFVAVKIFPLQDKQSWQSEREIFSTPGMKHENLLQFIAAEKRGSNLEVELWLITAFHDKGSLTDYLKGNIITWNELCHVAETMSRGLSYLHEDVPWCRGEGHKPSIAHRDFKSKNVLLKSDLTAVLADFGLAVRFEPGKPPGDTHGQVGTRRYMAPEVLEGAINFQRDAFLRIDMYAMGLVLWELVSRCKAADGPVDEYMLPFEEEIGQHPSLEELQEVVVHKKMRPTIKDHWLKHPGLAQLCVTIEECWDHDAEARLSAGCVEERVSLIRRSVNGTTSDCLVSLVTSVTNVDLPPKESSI

Consider `Cc1ccc(NC(=O)c2ccc(CN(CCN(C)C)C(=O)c3cccnc3)cc2)cc1Nc1nccc(-c2cccnc2)n1`, for which the CL/F in [1] was 1450 mL/min/kg. Besides, the Activity in data set [2] turned out to be 100%; in data set [3], 96%; in [5] it was 85%; in data set [6], 87%; in [7] it was 4.9%; in data set [9], 94%. For the same molecule, the Activity in [11] stood at 89%; in data set [12], 36%; in data set [13], 100%; in data set [14] it was 95%; in data set [15], 87%; in [16], 100%. The Activity in data set [17] amounted to 84%; in [18] it was 96%; in data set [19], 100%; in [20], 100%. In addition, the result in data set [4] was Active. In data set [8], this molecule returned a Cmax of 28.9 ng/mL. The Vd in data set [10] came to 5.98 L/kg.
